# Measured values published in ChEMBL document CHEMBL1137767, “2-(3-Aryl-2-propenoyl)-3-methylquinoxaline-1,4-dioxides: a novel cluster of tumor-specific cytotoxins which reverse multidrug resistance” (Bioorg Med Chem, 2009).
# Calls of active or inactive are those of the source. The rule behind the calls is not given here.
# Experiments:
# [1] = Growth inhibition of human Molt4/C8 cells after 3 days; format: functional, cell-based; settings: MOLT-4, 72 h
# Summary of the method: (§1)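 Human CEM and Molt 4/C8 T-lymphocytes were grown for three days with or without serial dilutions of the compound. IC50 is the concentration that inhibits cell growth by 50%.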
# [2] = test system: M14; test: Growth inhibition of human M14 cells at 10 uM; format: functional, cell-based
# Summary of the method: (§2)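 Human tumor cell line panel (59 lines across leukemia, melanoma, non-small cell lung, colon, CNS, ovarian, renal, prostate, breast) treated at a single 10 uM concentration; growth inhibition recorded per line.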
# [3] = test system: CCRF-CEM; test: Growth inhibition of human CEM cells after 3 days; format: functional, cell-based; settings: 72 h; summary of the method: as §1
# [4] = test system: UO-31; test: Growth inhibition of human UO31 cells at 10 uM; format: functional, cell-based; summary of the method: as §2
# [5] = test system: OVCAR-4; test: Growth inhibition of human OVCAR4 cells at 10 uM; format: functional, cell-based; summary of the method: as §2
# [6] = test system: NCI-H460; test: Growth inhibition of human NCI-H460 cells at 10 uM; format: functional, cell-based; summary of the method: as §2
# [7] = test system: UACC-62; test: Growth inhibition of human UACC62 cells at 10 uM; format: functional, cell-based; summary of the method: as §2
# [8] = test system: CCRF-CEM; test: Growth inhibition of human CCRF-CEM cells at 10 uM; format: functional, cell-based; summary of the method: as §2
# [9] = test system: HCT-15; test: Growth inhibition of human HCT15 cells at 10 uM; format: functional, cell-based; summary of the method: as §2
# [10] = test system: HSC-2; test: Cytotoxicity against human HSC2 cells after 48 hrs; format: functional; settings: HSC-2, 48 h
# [11] = biological target: T1, ATP-dependent translocase ABCB1 (Homo sapiens, UniProt P08183); test: Reversal of P-glycoprotein-mediated multidrug resistance in human MDR1 gene transfected mouse L5178Y cells assessed as fluorescence activity ratio at 20 uM by rhodamine 123 accumulation assay; format: cell-based
# Summary of the method: (§3)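 Murine L-5178Y lymphoma cells transfected with human MDR1 gene (P-gp-overexpressing), alongside parental cells, treated or untreated with compound; rhodamine 123 accumulation measured by fluorescence; FAR = ratio of fluorescence intensity in treated versus untreated cells, values above 1 taken as MDR reversal.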
# [12] = Cytotoxicity against human HGF cells after 48 hrs; format: cell-based
# [13] = test system: NCI-H522; test: Growth inhibition of human NCI-H522 cells at 10 uM; format: functional, cell-based; summary of the method: as §2
# [14] = test system: HCC 2998; test: Growth inhibition of human HCC2998 cells at 10 uM; format: functional, cell-based; summary of the method: as §2
# [15] = test system: MCF7; test: Growth inhibition of human MCF7 cells at 10 uM; format: functional, cell-based; summary of the method: as §2
# [16] = test system: SF-295; test: Growth inhibition of human SF295 cells at 10 uM; format: functional, cell-based; summary of the method: as §2
# [17] = test system: A549; test: Growth inhibition of human A549 cells at 10 uM; format: functional, cell-based; summary of the method: as §2
# [18] = test system: HL-60; test: Growth inhibition of human HL60 cells at 10 uM; format: functional, cell-based; summary of the method: as §2
# [19] = test system: MDA-MB-435; test: Growth inhibition of human MDA-MB-435 cells at 10 uM; format: functional, cell-based; summary of the method: as §2
# [20] = test system: SNB-75; test: Growth inhibition of human SNB75 cells at 10 uM; format: functional, cell-based; summary of the method: as §2
# [21] = test system: RPMI8266; test: Growth inhibition of human […] cells at 10 uM; format: functional, cell-based; summary of the method: as §2
# [22] = test system: HCT-116; test: Growth inhibition of human HCT116 cells at 10 uM; format: functional, cell-based; summary of the method: as §2
# [23] = test system: PC-3; test: Growth inhibition of human PC3 cells at 10 uM; format: functional, cell-based; summary of the method: as §2
# [24] = test system: U-251; test: Growth inhibition of human U251 cells at 10 uM; format: functional, cell-based; summary of the method: as §2
# [25] = Cytotoxicity against human HPC cells after 48 hrs; format: cell-based
# [26] = test system: MDA-MB-468; test: Growth inhibition of human MDA-MB-468 cells at 10 uM; format: functional, cell-based; summary of the method: as §2
# [27] = test system: HOP-92; test: Growth inhibition of human HOP92 cells at 10 uM; format: functional, cell-based; summary of the method: as §2
# [28] = Cytotoxicity against human HPLF cells after 48 hrs; format: cell-based
# [29] = test system: NCI/ADR-RES; test: Growth inhibition of human NCI/ADR-RES cells at 10 uM; format: functional, cell-based; summary of the method: as §2
# [30] = test system: T47D; test: Growth inhibition of human T47D cells at 10 uM; format: functional, cell-based; summary of the method: as §2
# [31] = test system: Hs-578T; test: Growth inhibition of human Hs 578T cells at 10 uM; format: functional, cell-based; summary of the method: as §2
# [32] = test system: CAKI-1; test: Growth inhibition of human Caki1 cells at 10 uM; format: functional, cell-based; summary of the method: as §2
# [33] = test system: OVCAR-3; test: Growth inhibition of human OVCAR-3 cells at 10 uM; format: functional, cell-based; summary of the method: as §2
# [34] = test system: NCI-H23; test: Growth inhibition of human NCI-H23 cells at 10 uM; format: functional, cell-based; summary of the method: as §2
# [35] = test system: IGROV-1; test: Growth inhibition of human IGROV1 cells at 10 uM; format: functional, cell-based; summary of the method: as §2
# [36] = biological target: T1, ATP-dependent translocase ABCB1; test: Reversal of P-glycoprotein-mediated multidrug resistance in human MDR1 gene transfected mouse L5178Y cells assessed as fluorescence activity ratio at 200 uM by rhodamine 123 accumulation assay; format: cell-based; summary of the method: as §3
# [37] = test system: RXF 393; test: Growth inhibition of human RXF393 cells at 10 uM; format: functional, cell-based; summary of the method: as §2
# [38] = test system: HSC-3; test: Cytotoxicity against human HSC3 cells after 48 hrs; format: functional; settings: HSC-3, 48 h
# [39] = test system: OVCAR-8; test: Growth inhibition of human OVCAR8 cells at 10 uM; format: functional, cell-based; summary of the method: as §2
# [40] = test system: DU-145; test: Growth inhibition of human DU145 cells at 10 uM; format: functional, cell-based; summary of the method: as §2
# [41] = test system: HSC-4; test: Cytotoxicity against human HSC4 cells after 48 hrs; format: functional; settings: HSC-4, 48 h
# [42] = test system: HL-60; test: Cytotoxicity against human HL60 cells after 48 hrs; format: functional; settings: HL-60, 48 h
# [43] = test system: LOX IMVI; test: Growth inhibition of human LOXIMVI cells at 10 uM; format: functional, cell-based; summary of the method: as §2
# [44] = test system: EKVX; test: Growth inhibition of human EKVX cells at 10 uM; format: functional, cell-based; summary of the method: as §2
# [45] = test system: K562; test: Growth inhibition of human K562 cells at 10 uM; format: functional, cell-based; summary of the method: as §2
# [46] = test system: A498; test: Growth inhibition of human A498 cells at 10 uM; format: functional, cell-based; summary of the method: as §2
# [47] = test system: SW-620; test: Growth inhibition of human SW620 cells at 10 uM; format: functional, cell-based; summary of the method: as §2
# T1 sequence (P08183 whole entry): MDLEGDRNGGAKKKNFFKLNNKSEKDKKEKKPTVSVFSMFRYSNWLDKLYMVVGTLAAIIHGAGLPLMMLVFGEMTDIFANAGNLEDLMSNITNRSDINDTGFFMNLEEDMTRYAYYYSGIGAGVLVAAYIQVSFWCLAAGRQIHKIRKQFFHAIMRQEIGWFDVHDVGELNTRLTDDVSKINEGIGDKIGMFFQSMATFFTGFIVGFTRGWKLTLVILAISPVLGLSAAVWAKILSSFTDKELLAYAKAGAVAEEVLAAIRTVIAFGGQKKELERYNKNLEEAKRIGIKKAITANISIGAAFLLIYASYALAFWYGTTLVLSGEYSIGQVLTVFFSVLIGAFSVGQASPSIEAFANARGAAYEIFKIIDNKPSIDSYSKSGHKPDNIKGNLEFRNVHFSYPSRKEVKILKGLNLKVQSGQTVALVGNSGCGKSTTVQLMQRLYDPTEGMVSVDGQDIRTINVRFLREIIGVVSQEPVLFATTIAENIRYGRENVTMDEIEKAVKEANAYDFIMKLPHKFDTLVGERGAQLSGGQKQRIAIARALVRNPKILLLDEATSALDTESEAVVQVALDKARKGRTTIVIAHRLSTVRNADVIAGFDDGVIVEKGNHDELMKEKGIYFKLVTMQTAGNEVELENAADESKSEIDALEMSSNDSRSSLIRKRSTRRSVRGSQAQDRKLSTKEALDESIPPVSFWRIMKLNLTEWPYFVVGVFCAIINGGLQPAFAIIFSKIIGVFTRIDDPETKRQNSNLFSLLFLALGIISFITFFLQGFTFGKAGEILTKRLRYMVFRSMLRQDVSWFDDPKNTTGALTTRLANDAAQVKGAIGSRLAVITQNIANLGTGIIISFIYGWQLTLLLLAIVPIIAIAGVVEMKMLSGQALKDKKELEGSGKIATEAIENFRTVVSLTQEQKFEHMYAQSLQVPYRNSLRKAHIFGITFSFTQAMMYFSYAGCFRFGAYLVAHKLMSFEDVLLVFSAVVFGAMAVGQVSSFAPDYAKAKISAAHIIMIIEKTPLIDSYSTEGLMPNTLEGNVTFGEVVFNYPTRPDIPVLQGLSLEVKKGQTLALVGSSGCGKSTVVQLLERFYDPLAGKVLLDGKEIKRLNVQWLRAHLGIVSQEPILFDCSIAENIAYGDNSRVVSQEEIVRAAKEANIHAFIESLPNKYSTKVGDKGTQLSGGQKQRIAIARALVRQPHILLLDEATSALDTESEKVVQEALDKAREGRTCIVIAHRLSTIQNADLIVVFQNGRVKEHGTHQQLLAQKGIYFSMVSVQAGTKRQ
smiles,measurement,setting,value
COc1ccc(/C=C/C(=O)c2c(C)[n+]([O-])c3ccccc3[n+]2[O-])cc1,IC50,[1],25.8 µM
same,growth inhibition (GI),[2],Active
same,IC50,[3],27.6 µM
same,growth inhibition (GI),[4],Active
same,growth inhibition (GI),[5],Active
same,growth inhibition (GI),[6],Active
same,growth inhibition (GI),[7],Active
same,growth inhibition (GI),[8],Active
same,growth inhibition (GI),[9],Active
same,CC50,[10],20 µM
same,Ratio,[11],4.25
same,CC50 at 48 h,[12],52 µM
same,growth inhibition (GI),[13],Active
same,growth inhibition (GI),[14],Active
same,growth inhibition (GI),[15],Active
same,growth inhibition (GI),[16],Active
same,growth inhibition (GI),[17],Active
same,growth inhibition (GI),[18],Active
same,growth inhibition (GI),[19],Active
same,growth inhibition (GI),[20],Active
same,growth inhibition (GI),[21],Active
same,growth inhibition (GI),[22],Active
same,growth inhibition (GI),[23],Active
same,growth inhibition (GI),[24],Active
same,CC50 at 48 h,[25],92 µM
same,growth inhibition (GI),[26],Active
same,growth inhibition (GI),[27],Active
same,CC50 at 48 h,[28],93 µM
same,growth inhibition (GI),[29],Active
same,growth inhibition (GI),[30],Active
same,growth inhibition (GI),[31],Active
same,growth inhibition (GI),[32],Active
same,growth inhibition (GI),[33],Active
same,growth inhibition (GI),[34],Active
same,growth inhibition (GI),[35],Active
same,Ratio,[36],31.7
same,growth inhibition (GI),[37],Active
same,CC50,[38],23 µM
same,growth inhibition (GI),[39],Active
same,growth inhibition (GI),[40],Active
same,CC50,[41],11 µM
same,CC50,[42],16 µM
same,growth inhibition (GI),[43],Active
same,growth inhibition (GI),[44],Active
same,growth inhibition (GI),[45],Active
same,growth inhibition (GI),[46],Active
same,growth inhibition (GI),[47],Active
